Test results: ChEMBL document CHEMBL3124872, “Discovery and early development of TMC647055, a non-nucleoside inhibitor of the hepatitis C virus NS5B polymerase” (J Med Chem, 2014)
Active and inactive are the calls of the source. No cut-off for these calls is given here.

Experiments:
[1] = Cytotoxicity against human MT4 cells; assay type: cell-based
[2] = Binding affinity to His6-tagged Hepatitis C virus Con 1b NS5B delta21 RNA dependent RNA polymerase expressed in Escherichia coli Rosetta 2 (DE3) by surface plasmon resonance analysis; parameters: species or system Hepatitis C virus (isolate Con1)
Summary of the method: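 Surface plasmon resonance binding to NS5B polymerase of the stated genotype; association and dissociation rate constants measured, from which Kd and residence half-life were derived; median Kd reported.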

[3] = Cytotoxicity against human HuH7 cells; assay type: cell-based, Huh-7
[4] = tested on: Hepatitis C virus; assay: Antiviral activity against Hepatitis C virus genotype 1b infected in human HuH7 cells after 72 hrs by luciferase reporter gene assay in presence of 40% human plasma relative to control; assay type: functional, Hepacivirus hominis, Huh-7
[5] = tested on: Hepatitis C virus; assay: Antiviral activity against Hepatitis C virus genotype 1b infected in human HuH7 cells after 72 hrs by luciferase reporter gene assay; assay type: functional, organism-based, Hepacivirus hominis; conditions: Huh-7, 72 h
[6] = Drug uptake in Sprague-Dawley rat liver at 10 mg/kg, po after 7 hrs; assay type: ADME, organism-based; parameters: dose 10 mg/kg, route oral; conditions: read-out: Drug uptake
[7] = Plasma clearance in Sprague-Dawley rat at 2 mg/kg, iv and 10 mg/kg, po; assay type: ADME, organism-based
[8] = Oral bioavailability in Sprague-Dawley rat at 10 mg/kg; assay type: ADME, organism-based; conditions: in vivo
[9] = Drug metabolism in rat liver microsomes after 15 mins; assay type: ADME; conditions: read-out: Drug metabolism
[10] = Drug metabolism in human liver microsomes at 5 uM after 15 mins; assay type: ADME; conditions: read-out: Drug metabolism
Summary of the method: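 Stability in human liver microsomes: test compound at 5 μM, incubated 15 min; reported as percentage of compound metabolized.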

[11] = Ratio of drug level in liver to plasma in Sprague-Dawley rat at 10 mg/kg, po after 7 hrs; assay type: ADME, organism-based; parameters: dose 10 mg/kg, route oral
[12] = tested on: Hepatitis C virus; assay: Antiviral activity against Hepatitis C virus genotype 1b infected in human HuH7 assessed as clearance of replicon cells at 0.25 uM preincubated for 2 weeks followed by 3 week rebound phase by RT-PCR analysis; assay type: functional, organism-based; conditions: Hepacivirus hominis, Huh-7
Summary of the method: (§1)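 Huh7-Luc replicon cells incubated 14 days with compound alone or in combination, followed by a 3-week rebound phase without inhibitor; replicon RNA followed for clearance and rebound.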

[13] = tested on: Hepatitis C virus; assay: Antiviral activity against Hepatitis C virus genotype 1b infected in human assessed as reduction in plasma HCV RNA level administered for 10 days measured on day 11; assay type: functional, organism-based; conditions: Hepacivirus hominis
Summary of the method: (§2)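 HCV genotype 1a- and 1b-infected patients received oral 1000 mg b.i.d. together with an NS3/4A protease inhibitor at 150 mg q.d. for 10 days. The read-out was the median decrease in plasma HCV RNA (log10 IU/mL) at day 11.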

[14] = tested on: Hepatitis C virus; assay: Antiviral activity against Hepatitis C virus genotype 1a infected in human assessed as reduction in plasma HCV RNA level administered for 10 days measured on day 11; assay type: functional, organism-based; conditions: Hepacivirus hominis, subtype 1a; summary of the method: as §2
[15] = tested on: Hepatitis C virus; assay: Antiviral activity against Hepatitis C virus genotype 1b infected in human HuH7 assessed as suppression of formation of resistant colonies at 0.2 uM preincubated for 2 weeks followed by 3 week rebound phase by RT-PCR analysis; assay type: functional, organism-based; conditions: Hepacivirus hominis, Huh-7
Summary of the method: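 Colony formation test in Huh7-Luc replicon cells incubated for 2−3 weeks with inhibitor alone (0.20 μM), scored for formation of resistant colonies.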

[16] = tested on: Hepatitis C virus; assay: Antiviral activity against Hepatitis C virus genotype 1b infected in human HuH7 assessed as rebound of replicon RNA at 0.25 uM preincubated for 2 weeks followed by 3 week rebound phase by RT-PCR analysis; assay type: functional, organism-based; conditions: Hepacivirus hominis, Huh-7; summary of the method: as §1

`COc1ccc2c(c1)C=C1Cn3c-2c(C2CCCCC2)c2ccc(cc23)C(=O)NS(=O)(=O)N(C)CCCCCCN(C)C1=O` gave a CC50 [1] of over 25 µM, a Kd [2] of 0.0008 µM and a CC50 [3] of over 25 µM. The “fold change (FC)” value [4] was 10.

In the case of `COc1ccc2c(c1)C=C1Cn3c-2c(C2CCCCC2)c2ccc(cc23)C(=O)NS(=O)(=O)N(C)CCCCN(C)C1=O`, the EC50 [5] is reported as 0.075 µM, the CC50 [1] is reported as over 25 µM and the CC50 [3] is reported as over 25 µM.

With `COc1ccc2c(c1)C=C1Cn3c-2c(C2CCCCC2)c2ccc(cc23)C(=O)NS(=O)(=O)N(C)CCCN(C)C1=O` the CC50 [1] was over 25 µM, the Kd [2] was 0.007 µM and the CC50 [3] was over 25 µM. For the same compound, the “fold change (FC)” value [4] was 10.

In the case of `COc1ccc2c(c1)C=C1Cn3c-2c(C2CCCCC2)c2ccc(cc23)C(=O)NS(=O)(=O)N(C)CCCCCNC1=O`, the CC50 [1] is reported as over 25 µM, the Kd [2] is reported as 0.0009 µM and the CC50 [3] is reported as over 25 µM. For the same compound, the concentration at 7 h [6] was 6320 ng/g and the “fold change (FC)” value [4] was 10.

In the case of `COc1ccc2c(c1)C=C1Cn3c-2c(C2CCCCC2)c2ccc(cc23)C(=O)NS(=O)(=O)N(C)CCN(C)CCNC1=O`, the CC50 [1] is reported as over 25 µM, the CC50 [3] is reported as over 25 µM and the “fold change (FC)” value [4] is reported as 10.

With `COc1ccc2c(c1)C=C1Cn3c-2c(C2CCCCC2)c2ccc(cc23)C(=O)NS(=O)(=O)N2CCN(CCNC1=O)CC2` the CC50 [1] was over 25 µM, the Kd [2] was 0.025 µM and the CC50 [3] was over 25 µM. For the same compound, the “fold change (FC)” value [4] was 10.

Compound `CN1CCOCCN(C)S(=O)(=O)NC(=O)c2ccc3c(C4CCCCC4)c4n(c3c2)CC(=Cc2cc(Cl)ccc2-4)C1=O` has a CC50 [1] of over 25 µM, a Kd [2] of 0.0015 µM and a CC50 [3] of over 25 µM. The “fold change (FC)” value [4] was 10.

`CN1CCOCCN(C)S(=O)(=O)NC(=O)c2ccc3c(C4CCCCC4)c4n(c3c2)CC(=Cc2cc(F)ccc2-4)C1=O` showed a CC50 [1] of over 25 µM, a CC50 [3] of over 25 µM and a concentration at 7 h [6] of 6560 ng/g. For the same compound, the “fold change (FC)” value [4] was 10.

`COc1ccc2c(c1)C=C1Cn3c-2c(C2CCCCC2)c2ccc(cc23)C(=O)NS(=O)(=O)N(C)CCCCNC1=O` gave a CC50 [1] of over 25 µM, a Kd [2] of 0.0071 µM and a CC50 [3] of over 25 µM. For the same compound, the “fold change (FC)” value [4] was 10.

In the case of `COc1ccc2c(c1)C=C1Cn3c-2c(C2CCCCC2)c2ccc(cc23)C(=O)NS(=O)(=O)NCCCCN(C)C1=O`, the CC50 [1] is reported as over 25 µM, the Kd [2] is reported as 0.015 µM and the CC50 [3] is reported as over 25 µM. The “fold change (FC)” value [4] was 10.

With `COc1ccc2c(c1)C=C1Cn3c-2c(C2CCCCC2)c2ccc(cc23)C(=O)NS(=O)(=O)N(C)CCN2CCN(CC2)C1=O` the CC50 [1] was over 25 µM, the CC50 [3] was over 25 µM and the concentration at 7 h [6] was 299 ng/g. For the same compound, the “fold change (FC)” value [4] was 10.

`COc1ccc2c(c1)C[C@@H]1Cn3c-2c(C2CCCCC2)c2ccc(cc23)C(=O)NS(=O)(=O)N(C)CCOCCN(C)C1=O` gave a CC50 [1] of over 25 µM, a CC50 [3] of over 25 µM and a concentration at 7 h [6] of 898 ng/g. The “fold change (FC)” value [4] was 10.

With `COc1ccc2c(c1)C[C@H]1Cn3c-2c(C2CCCCC2)c2ccc(cc23)C(=O)NS(=O)(=O)N(C)CCOCCN(C)C1=O` the CC50 [1] was over 25 µM, the CC50 [3] was over 25 µM and the “fold change (FC)” value [4] was 10.

`COc1ccc2c(c1)[C@@H]1C[C@]13Cn1c-2c(C2CCCCC2)c2ccc(cc21)C(=O)NS(=O)(=O)N(C)CCOCCN(C)C3=O` gave an EC50 [5] of 0.04 µM, a clearance [7] of 86.7 mL/min/kg and a CC50 [1] of over 25 µM. The bioavailability [8] was 51%, the metabolised at 0.25 h [9] was 70% and the CC50 [3] was over 25 µM. The concentration at 7 h [6] was 3200 ng/g, the “fold change (FC)” value [4] was 10 and the metabolised at 0.25 h, 5 µM [10] was 95%. For the same compound, the Kp at 7 h [11] was 38.

In the case of `COc1ccc2c(c1)C=C1CN(C)CCCCN(C)S(=O)(=O)NC(=O)c3ccc4c(C5CCCCC5)c-2n(c4c3)C1`, the EC50 [5] is reported as 2.34 µM, the CC50 [1] is reported as over 25 µM and the CC50 [3] is reported as over 25 µM. The “fold change (FC)” value [4] was 10.

With `COc1ccc2c(c1)[C@H]1C[C@@]13Cn1c-2c(C2CCCCC2)c2ccc(cc21)C(=O)NS(=O)(=O)N(C)CCOCCN(C)C3=O` the EC50 [5] was 0.8 µM, the CC50 [1] was over 25 µM and the CC50 [3] was over 25 µM. For the same compound, the “fold change (FC)” value [4] was 10.

In the case of `COc1ccc2c(O[C@@H]3C[C@H]4C(=O)N[C@]5(C(=O)NS(=O)(=O)C6CC6)C[C@H]5/C=C\CCCCN(C)C(=O)[C@@H]4C3)cc(-c3nc(C(C)C)cs3)nc2c1C`, the Activity [12] is reported as “inactive”, the Activity [13] is reported as “Active” and the Activity [14] is reported as “Active”. For the same compound, the Activity [15] was “inactive” and the Activity [16] was “inactive”.
